Reference: ChEMBL document CHEMBL1156568, “3-(1H-tetrazol-5-yl)-1,4,5,6-tetrahydro-cyclopentapyrazole (MK-0354): a partial agonist of the nicotinic acid receptor, G-protein coupled receptor 109a, with antilipolytic but no vasodilatory activity in mice” (J Med Chem, 2008)
Calls of active or inactive are those of the source. No cut-off for these calls is given here.

Experiments:
Mus musculus [1] = assay: Reduction in plasma FFA level in ip dosed C57BL/6 mouse; type: functional; details: C57BL/6, Plasma
In short: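 Male C57BL/6 mice, at least 8 weeks old, fasted 16 h, then dosed ip in saline. Plasma FFA was measured by an enzymatic NEFA assay, and compound levels in the same plasma by LC-MS/MS.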

Mus musculus [2] = species on record: Mus musculus; assay: Vasodilation effect in C57BL/6 mouse assessed as increase in blood flow relative to baseline; type: functional, organism-based
In short: (§1)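 Male C57BL/6 mice, 8-10 weeks, ~25 g, anesthetized with Nembutal ip (80 mg/kg). After 10 min, ear blood flow was recorded by laser Doppler imaging: 3 min baseline, then ip dosing (5 mL/kg) through a preinserted syringe, reading ~15 min. Vehicle was PBS, 40% HPBCD or 0.5% methylcellulose. Result expressed as % change in perfusion over baseline.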

Adipocyte = assay: Inhibition isoproterenol-stimulated lipolysis in human adipocytes
Mus musculus [3] = species on record: Mus musculus; assay: Inhibition of PGD2-induced vasodilation response in C57BL/6 mouse assessed as blood flow; type: functional, organism-based; in short: as §1
Mus musculus [4] = species on record: Mus musculus; assay: Inhibition of nicotinic acid-induced vasodilation response in C57BL/6 mouse assessed as blood flow; type: functional, organism-based; in short: as §1
[5] = target: Hydroxycarboxylic acid receptor 3 (Homo sapiens) (UniProt P49019); assay: Agonist activity against GPR109b assessed as forskolin-induced cAMP accumulation relative to nicotinic acid; type: functional
Hydroxycarboxylic acid receptor 3 (Homo sapiens), sequence (P49019 whole entry): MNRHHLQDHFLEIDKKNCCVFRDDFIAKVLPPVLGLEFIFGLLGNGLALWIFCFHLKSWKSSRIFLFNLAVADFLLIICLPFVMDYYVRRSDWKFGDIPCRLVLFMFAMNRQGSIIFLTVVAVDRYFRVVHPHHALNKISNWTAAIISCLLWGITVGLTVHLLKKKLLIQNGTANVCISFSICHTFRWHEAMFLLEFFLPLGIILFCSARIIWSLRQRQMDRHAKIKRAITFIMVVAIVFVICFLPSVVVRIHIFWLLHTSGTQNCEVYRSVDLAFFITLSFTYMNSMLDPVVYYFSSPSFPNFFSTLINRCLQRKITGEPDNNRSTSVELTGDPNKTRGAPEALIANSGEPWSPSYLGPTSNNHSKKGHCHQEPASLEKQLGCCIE

[6] = Oral bioavailability in C57BL/6 mouse at 10 mg/kg, po; type: ADME, organism-based; details: in vivo
In short: (§2)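 Male C57BL/6 mice dosed IV at 5.0 mg/kg in PBS, or by oral gavage at 10 mg/kg in PBS. Clearance is blood clearance. Cmax and Tmax come from oral dosing. Half-life is terminal. Oral bioavailability is also reported.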

[7] = Tmax in C57BL/6 mouse at 5 mg/kg, iv and 10 mg/kg, po; type: ADME, organism-based; details: in vivo; in short: as §2
[8] = Volume of distribution in C57BL/6 mouse at 5 mg/kg, iv and 10 mg/kg, po; type: ADME, organism-based; details: in vivo; in short: as §2
[9] = Cmax in C57BL/6 mouse at 5 mg/kg, iv and 10 mg/kg, po; type: ADME, organism-based; details: in vivo; in short: as §2
[10] = Half life in C57BL/6 mouse at 5 mg/kg, iv and 10 mg/kg, po; type: ADME, organism-based; details: in vivo; in short: as §2

Molecule O=C(O)c1cccnc1 [NIACIN] has an ED50 (Mus musculus [1]) of 9.7 mg/kg.
For O=C(O)c1n[nH]c2c1CCC2, the Activity (Mus musculus [2]) was “Dose-dependent effect”.
In the case of C1Cc2[nH]nc(-c3nn[nH]n3)c2C1, the IC50 (Adipocyte) is reported as 3.1 µM, the ED50 (Mus musculus [1]) is reported as 3.1 mg/kg and the Activity (Mus musculus [3]) is reported as “inactive”. The Activity (Mus musculus [4]) was “Active” and the Activity [5] was “inactive”.
With C1Cc2[nH]nc(-c3nnn[nH]3)c2C1 the bioavailability [6] was 93%, the Tmax [7] was 4.98 min and the Vd [8] was 13 L/kg. It also gave a Cmax [9] of 16 µM and a half-life [10] of 10 h.
